Measured values as given in ChEMBL document CHEMBL4177648, “Benzofuran-dihydropyridine hybrids: A new class of potential bone anabolic agents” (Bioorg Med Chem, 2017).
Active and inactive are the calls of the source. The rule behind the calls is not given here.

Experiments:
Calvarial osteoblast [1] = assay: Anabolic activity in rat calvarial osteoblasts assessed as induction of alkaline phosphatase activity at 1 uM after 48 hrs in presence of beta-glycerophosphate and ascorbic acid by p-nitrophenyl phosphate substrate based assay (reference value: 1 to 1.21); assay type: functional
Calvarial osteoblast [2] = assay: Anabolic activity in rat calvarial osteoblasts assessed as induction of alkaline phosphatase activity at 100 pM after 48 hrs in presence of beta-glycerophosphate and ascorbic acid by p-nitrophenyl phosphate substrate based assay (reference value: 1 to 1.21); assay type: functional
Calvarial osteoblast [3] = assay: Anabolic activity in rat calvarial osteoblasts assessed as induction of alkaline phosphatase activity at 10 nM after 48 hrs in presence of beta-glycerophosphate and ascorbic acid by p-nitrophenyl phosphate substrate based assay (reference value: 1 to 1.21); assay type: functional
Calvarial osteoblast [4] = assay: Anabolic activity in rat calvarial osteoblasts assessed as induction of alkaline phosphatase activity at 1 pM after 48 hrs in presence of beta-glycerophosphate and ascorbic acid by p-nitrophenyl phosphate substrate based assay (reference value: 1 to 1.21); assay type: functional
Calvarial osteoblast [5] = assay: Anabolic activity in rat calvarial osteoblasts assessed as induction of alkaline phosphatase activity at 100 uM after 48 hrs in presence of beta-glycerophosphate and ascorbic acid by p-nitrophenyl phosphate substrate based assay (reference value: 1 to 1.21); assay type: functional
Calvarial osteoblast [6] = assay: Anabolic activity in rat calvarial osteoblasts assessed as induction of alkaline phosphatase activity after 48 hrs in presence of beta-glycerophosphate and ascorbic acid by p-nitrophenyl phosphate substrate based assay; assay type: functional, cell-based
Calvarial osteoblast [7] = assay: Upregulation of Col1 mRNA levels in rat calvarial osteoblasts at 1 uM after 48 hrs by qRT-PCR analysis relative to control; assay type: functional
Method in brief: (§1)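 Rat pup calvarial osteoblasts were treated for 48 h with compound. Total RNA was extracted with TRIzol and checked by A260 and A260/A280. qRT-PCR used 45 cycles (94 °C, 62 °C, 72 °C steps) and was normalised to GAPDH. Fold change is over untreated cells; n=5, mean ± SEM.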

Calvarial osteoblast [8] = assay: Upregulation of Runx2 mRNA levels in rat calvarial osteoblasts at 1 uM after 48 hrs by qRT-PCR analysis relative to control; assay type: functional; method in brief: as §1
Calvarial osteoblast [9] = assay: Upregulation of Bmp2 mRNA levels in rat calvarial osteoblasts at 1 uM after 48 hrs by qRT-PCR analysis relative to control; assay type: functional; method in brief: as §1
Calvarial osteoblast [10] = assay: Induction of mineralization in rat calvarial osteoblasts at 1 uM after 21 days by Alizarin-red dye based assay; assay type: functional, cell-based
Method in brief: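 Rat pup calvarial osteoblasts were seeded at 1×10^4 cells/well in differentiation medium with compound. Medium was changed every other day for 21 days. Cells were fixed in 4% paraformaldehyde and stained with 40 mM Alizarin red (pH 4.5). Stain was extracted with 10% acetic acid, heated to 85 °C, and neutralised with NH4OH. Absorbance was read at 405 nm.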

Calvarial osteoblast [11] = assay: Upregulation of ALP mRNA levels in rat calvarial osteoblasts at 1 uM after 48 hrs by qRT-PCR analysis relative to control; assay type: functional; method in brief: as §1
Calvarial osteoblast [12] = assay: Upregulation of Osx mRNA levels in rat calvarial osteoblasts at 1 uM after 48 hrs by qRT-PCR analysis relative to control; assay type: functional; method in brief: as §1

Row | Structure (SMILES) | OD (Calvarial osteoblast [1]) | OD (Calvarial osteoblast [2]) | OD (Calvarial osteoblast [3]) | OD (Calvarial osteoblast [4]) | OD (Calvarial osteoblast [5]) | EC50 (Calvarial osteoblast [6]) | fold change (FC) (Calvarial osteoblast [7]) | fold change (FC) (Calvarial osteoblast [8]) | fold change (FC) (Calvarial osteoblast [9]) | Activity (Calvarial osteoblast [10]) | fold change (FC) (Calvarial osteoblast [11]) | fold change (FC) (Calvarial osteoblast [12])
1 | CCOC(=O)C1=C(C)NC2=C(C(=O)CCC2)C1c1cc(C(C)CC)c2oc(C(=O)c3ccc(Cl)cc3)cc2c1 (centres undefined) | 0.79 | 1.02 | 1.04 | 0.9 | 0.31 |  |  |  |  |  |  | 
2 | CCC(C)c1cc(C=O)cc2cc(C(=O)c3ccc([N+](=O)[O-])cc3)oc12 (centres undefined) | 1.08 | 0.66 | 0.73 | 1.04 | 0.31 |  |  |  |  |  |  | 
3 | CCOC(=O)C1=C(C)NC2=C(C(=O)CCC2)C1c1cc(C(C)(C)C)c2oc(C(=O)c3ccc(OC)cc3)cc2c1 (centres undefined) | 1.77 | 1.14 | 1.17 | 1.14 | 0.29 |  |  |  |  |  |  | 
4 | CCC(C)c1cc(C2C(C(=O)OC)=C(C)NC3=C2C(=O)CC(C)(C)C3)cc2cc(C(=O)c3ccc(Cl)cc3)oc12 (centres undefined) | 0.23 | 0.85 | 0.86 | 1.08 | 0.23 |  |  |  |  |  |  | 
5 | CCc1cc(C2C(C(=O)OC)=C(C)NC3=C2C(=O)CC(C)(C)C3)cc2cc(C(=O)c3ccc(OC)cc3)oc12 (centres undefined) | 1.2 | 0.73 | 1.19 | 1.26 | 0.18 |  |  |  |  |  |  | 
6 | COC(=O)C1=C(C)NC2=C(C(=O)CCC2)C1c1cc(C(C)(C)C)c2oc(C(=O)c3ccc(OC)cc3)cc2c1 (centres undefined) | 1.17 | 1.01 | 1.07 | 1.19 | 0.32 |  |  |  |  |  |  | 
7 | COc1ccc(C(=O)c2cc3cc(C=O)cc(C(C)(C)C)c3o2)cc1 | 1.26 | 1.5 | 1.7 | 1.33 | 0.59 |  |  |  |  |  |  | 
8 | CCOC(=O)C1=C(C)NC2=C(C(=O)CCC2)C1c1cc(C(C)CC)c2oc(C(=O)c3ccc([N+](=O)[O-])cc3)cc2c1 (centres undefined) | 0.69 | 0.82 | 0.89 | 1.12 | 0.37 |  |  |  |  |  |  | 
9 | CCC(C)c1cc(C=O)cc2cc(C(=O)c3ccc(C)cc3)oc12 (centres undefined) | 1.42 | 1.16 | 1.41 | 1.23 | 0.3 | 31.4 nM |  |  |  |  |  | 
10 | CCOC(=O)C1=C(C)NC2=C(C(=O)CC(C)(C)C2)C1c1ccccc1 (centres undefined) | 1.23 | 1.41 | 1.41 | 1.03 | 0.58 |  |  |  |  |  |  | 
11 | CCOC(=O)C1=C(C)NC2=C(C(=O)CCC2)C1c1ccccc1 (centres undefined) | 1.44 | 1.25 | 1.43 | 1.26 | 0.74 |  |  |  |  |  |  | 
12 | CCOC(=O)C1=C(C)NC2=C(C(=O)CC(C)(C)C2)C1c1cc(CC)c2oc(C(=O)c3ccc(OC)cc3)cc2c1 (centres undefined) | 1.72 | 1.45 | 1.65 | 1.24 | 0.5 |  |  |  |  |  |  | 
13 | CCOC(=O)C1=C(C)NC2=C(C(=O)CC(C)(C)C2)C1c1cc(C(C)(C)C)c2oc(C(=O)c3ccc(OC)cc3)cc2c1 (centres undefined) | 1.15 | 1.53 | 1.47 | 1.04 | 0.36 |  |  |  |  |  |  | 
14 | CCC(C)c1cc(C2C(C(=O)OC)=C(C)NC3=C2C(=O)CCC3)cc2cc(C(=O)c3ccc(Cl)cc3)oc12 (centres undefined) | 1.31 | 1.48 | 1.34 | 1.39 | 0.5 |  |  |  |  |  |  | 
15 | CCC(C)c1cc(C=O)cc2cc(C(=O)c3ccc(Cl)cc3)oc12 (centres undefined) | 0.77 | 0.78 | 0.96 | 0.98 | 0.26 |  |  |  |  |  |  | 
16 | CCC(C)c1cc(C2C(C(=O)OC)=C(C)NC3=C2C(=O)CCC3)cc2cc(C(=O)c3ccc([N+](=O)[O-])cc3)oc12 (centres undefined) | 0.82 | 0.72 | 0.82 | 0.65 | 0.25 |  |  |  |  |  |  | 
17 | COC(=O)C1=C(C)NC2=C(C(=O)CC(C)(C)C2)C1c1cc(C(C)(C)C)c2oc(C(=O)c3ccc(OC)cc3)cc2c1 (centres undefined) | 1.25 | 1.15 | 1.1 | 0.79 | 0.36 |  |  |  |  |  |  | 
18 | CCC(C)c1cc(C2C(C(=O)OC)=C(C)NC3=C2C(=O)CCC3)cc2cc(C(=O)c3ccc(OC)cc3)oc12 (centres undefined) | 1.34 | 1.34 | 1.09 | 1.37 | 0.37 |  |  |  |  |  |  | 
19 | CCC(C)c1cc(C2C(C(=O)OC)=C(C)NC3=C2C(=O)CC(C)(C)C3)cc2cc(C(=O)c3ccc(C)cc3)oc12 (centres undefined) | 1.13 | 1.16 | 1.11 | 1.08 | 0.37 |  |  |  |  |  |  | 
20 | CCOC(=O)C1=C(C)NC2=C(C(=O)CC(C)(C)C2)C1c1cc(C(C)CC)c2oc(C(=O)c3ccc(OC)cc3)cc2c1 (centres undefined) | 1.13 | 0.82 | 1.3 | 1.08 | 0.51 |  |  |  |  |  |  | 
21 | CCc1cc(C=O)cc2cc(C(=O)c3ccc(OC)cc3)oc12 | 1.03 | 1.11 | 1.24 | 1.09 | 0.29 |  |  |  |  |  |  | 
22 | CCC(C)c1cc(C2C(C(=O)OC)=C(C)NC3=C2C(=O)CC(C)(C)C3)cc2cc(C(=O)c3ccc(OC)cc3)oc12 (centres undefined) | 1.26 | 0.64 | 1.14 | 0.97 | 0.29 |  |  |  |  |  |  | 
23 | CCC(C)c1cc(C2C(C(=O)OC)=C(C)NC3=C2C(=O)CC(C)(C)C3)cc2cc(C(=O)c3ccc([N+](=O)[O-])cc3)oc12 (centres undefined) | 0.76 | 1.03 | 1.06 | 0.98 | 0.3 |  |  |  |  |  |  | 
24 | CCC(C)c1cc(C2C(C(=O)OC)=C(C)NC3=C2C(=O)CCC3)cc2cc(C(=O)c3ccc(C)cc3)oc12 (centres undefined) | 0.84 | 1.12 | 1.17 | 0.99 | 0.25 |  |  |  |  |  |  | 
25 | CCC(C)c1cc(C=O)cc2cc(C(=O)c3ccc(OC)cc3)oc12 (centres undefined) | 1.21 | 1.49 | 1.59 | 1.35 | 0.58 | 10 nM |  |  |  |  |  | 
26 | CCOC(=O)C1=C(C)NC2=C(C(=O)CCC2)C1c1cc(CC)c2oc(C(=O)c3ccc(OC)cc3)cc2c1 (centres undefined) | 1.8 | 1.49 | 1.64 | 1.32 | 0.41 | 10000 nM | 2 - 5.5 | 2 - 5.5 | 2 - 5.5 | Active | 2 - 5.5 | 2 - 5.5
